HSF-1 act: HSF-1 activators, primary screen, NIH3T3-HGL cells, MG132 stress, luminescence, single point | NIH3T3-HGL HSF-1 luciferase reporter, 8 h; 100% = twice DMSO control signal | activation, % at 9 µM | 300,000 tested, 1.7% active | AID 504408, 2011;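 active means mean replicate activation of at least 50% with a set share of replicates each reaching 50%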;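 further: 0% = median of the neutral control wells and 100% = twice that signal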
CHT PAM: CHT positive allosteric modulators, primary screen, cell-based, membrane potential dye, choline EC20; AID 488977, 2010; 310,000 tested, 0.49% active; CHT-expressing cells; active compounds read high; LV-AA mutant CHT in HEK293 cells; B-score at 10 µM; High affinity choline transporter 1 (Homo sapiens), Q9GZV3;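 active means initial fluorescence not abnormally high and integrated response B-score, plate-corrected, over 3 SD above library mean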
Target sequence (Q9GZV3 whole entry, looked up): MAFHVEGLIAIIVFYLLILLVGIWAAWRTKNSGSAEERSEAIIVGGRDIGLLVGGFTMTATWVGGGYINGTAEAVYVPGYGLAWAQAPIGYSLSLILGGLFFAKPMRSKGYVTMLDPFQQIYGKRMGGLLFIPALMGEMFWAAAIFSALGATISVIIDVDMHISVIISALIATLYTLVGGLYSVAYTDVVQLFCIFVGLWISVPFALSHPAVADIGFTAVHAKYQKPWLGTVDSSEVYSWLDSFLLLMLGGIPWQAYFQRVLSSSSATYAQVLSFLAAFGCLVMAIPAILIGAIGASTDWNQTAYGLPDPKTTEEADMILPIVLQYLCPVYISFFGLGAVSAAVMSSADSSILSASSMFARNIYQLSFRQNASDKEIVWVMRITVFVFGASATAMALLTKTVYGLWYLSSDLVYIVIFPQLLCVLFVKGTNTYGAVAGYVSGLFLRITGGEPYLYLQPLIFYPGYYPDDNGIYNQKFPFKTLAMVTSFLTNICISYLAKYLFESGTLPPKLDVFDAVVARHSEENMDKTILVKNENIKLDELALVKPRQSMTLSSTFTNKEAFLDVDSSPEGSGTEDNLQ
HSF1 inhib: HSF1 inhibitors in luciferase reporter cells, primary screen, cell-based, NIH3T3, luminescence; NIH3T3-HGL HSE-luciferase, MG132-induced, luminescence 8 h; active compounds read low; activity change, negative = inhibition, % at 7.5 µM (by protocol); 300,000 tested, 0.77% active; AID 2098, 2009;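 active means more than half of replicate wells show activity change below -50%, luminescence cut by over half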;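 further: luciferase reports HSF-1 transcriptional activity via heat shock element; 0% = median of DMSO wells and -100% = zero luminescence signal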
Hep lipid drop: inhibitors of hepatocyte lipid droplet formation, primary screen, imaging, high-throughput imaging, BODIPY stain; AML12 mouse hepatocytes, oleate lipid droplets; inhibition, % at 6.5 µM; 240,000 tested, 0.4% active;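 active means lipid droplet intensity inhibited by at least 50%, with more than 500 cells counted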
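Test system: AML12 mouse liver cells; schedule: overnight exposure; technique: high-content imaging of BODIPY-stained droplets and DAPI nuclei; read-out: % inhibition of corrected integrated BODIPY droplet signal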
PHOSPHO1 inh: PubChem AID 1565; inhibition, % at 13.3 µM; recombinant PHOSPHO1, absorbance phosphatase assay; 290,000 tested, 1.1% active; in the data active means inhibition above about 60%
CHT inh: inhibitors of human choline transporter CHT | High affinity choline transporter 1 (Homo sapiens), Q9GZV3 | B-score at 10 µM | CHT-expressing cells, membrane potential dye, choline response; active compounds read low | 310,000 tested, 0.86% active;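 active means B-score over 3 SD under the library average, and starting fluorescence ratio not unusually high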;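 further: choline stimulus applied at its EC90 after an EC20 pre-addition; B-score computed on integrated fluorescence ratio after choline addition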
CHT block conf: CHT inhibitors, confirmation, cell-based, membrane potential dye, duplicate; shares compounds with CHT inh; CHT-expressing cells, choline membrane potential dye; LV-to-AA substituted CHT, HEK293 cells; CHT activity remaining % of control (active compounds read low), % at 10 µM; 2,400 tested, 70% active; AID 493221, 2011;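 active means choline transporter activity left, mean of duplicates at 10 µM, below buffer-only control mean minus 3 SD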;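 further: depolarization triggered by choline at its EC90 following an EC20 pre-addition; 0% = hemicholinium-3 full block and 100% = buffer-only control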
HEK293 CHT ctr: membrane potential effects in parental HEK293, counter-screen for CHT inhibitor project, cell-based, membrane potential dye; shares compounds with CHT inh; membrane potential ratio readout (active if shifted either direction beyond buffer ±3SD; no single direction) at 10 µM; choline response; active = decrease or increase beyond buffer ±3SD; AID 493222, 2011; 2,400 tested, 4% active;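 further: parental cells lack the transporter so any hit is non-specific; ratio is peak minus trough fluorescence over baseline after EC90 choline challenge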
* marks the source's active call; other numbers are inactive results; i = inactive; . = not tested or not shown. This is a sample that favours compounds with a hit; in the whole collection about 4.9% have one here.

SMILES	HSF-1 act	CHT PAM	HSF1 inhib	Hep lipid drop	PHOSPHO1 inh	CHT inh	CHT block conf	HEK293 CHT ctr
COC(CNC(=O)C(=O)Nc1ccc2c(c1)N(S(=O)(=O)c1cccs1)CCC2)OC	-5	i	4	.	.	i	.	.
COc1ccccc1-c1ccc(=O)n(CC(=O)NC2CCc3ccccc32)n1 (configuration not stated)	17	i	-7	-5	19	-8.4*	i	i
CC1CCCCC1NC(=O)Cn1nnc(-c2ccc(Cl)cc2)n1 (configuration not stated)	-1	i	-2	0	-28	-6.3*	66%*	i
Cc1ccc(C)c(NC(=O)CCC(=O)N2CCOc3ccccc32)c1	13	i	0	0	15	i	.	.
CCCCN1CCc2c1nc1ccc(Br)cc1c2N	23	i	3	-3	9	-5.6*	51%*	i
O=C(CCCn1c(=O)oc2ccccc21)N1CCN(c2ccccn2)CC1	16	i	4	-12	27	i	.	.
CCc1cccc(CC)c1NC(=O)c1cccc(S(=O)(=O)N2CCN(C)CC2)c1	-9	i	-2	-2	20	-5.8*	39%*	i
CN(Cc1nc(-c2ccncc2)no1)S(=O)(=O)c1ccc(Br)cc1	-6	i	5	7	14	-8*	i	i
O=C(COC(=O)c1ccc(NS(=O)(=O)c2cccs2)cc1O)NC1CCCCC1	19	i	2	9	20	i	.	.
CCC(=O)N1c2ccc(S(=O)(=O)CCC(=O)N3CCN(c4ccccc4F)CC3)cc2CC1C (configuration not stated)	-3	i	-3	0	15	i	.	.
Oc1c(Br)cc(Br)cc1C=Nc1ccc2c(c1)OCO2	.	i	.	27	12	-6.4*	i	i
O=C(NC(Cc1ccccc1)C(=O)O)/C(=C/c1ccccc1)NC(=O)c1ccc(Br)o1 (configuration not stated)	8	i	-5	12	12	i	.	.
Cc1nc2ccccc2n1Cc1ccccc1	-5	i	-3	-1	10	i	.	.
CCN(CC)c1ccc(C2C3CCCCC3(O)CCN2CC(=O)N2CCCCC2)cc1 (configuration not stated)	7	i	9	.	13	-5.9*	i	i
O=[N+]([O-])c1nn(-c2ccc3c(c2)OCCO3)n(O)c1=NC1CCCC1	15	i	6	2	9	i	.	.
CCCC(=O)Nc1cccc(NC(=O)c2ccc([N+](=O)[O-])cc2Cl)c1	-11	i	-7	-16	9	-6.6*	61%*	i
O=C(NC1CCCCC1)C(c1ccc2ncccc2c1)N(Cc1ccccc1)C(=O)c1ccc2c(c1)OCCO2 (configuration not stated)	2	i	2	0	36	-6.7*	47%*	i
O=C(Cc1cc(=O)[nH]c(=O)[nH]1)NCC1CCCO1 (configuration not stated)	1	i	7	.	7	i	.	.
C=CCN1C(c2cccc(C(F)(F)F)c2)=CS/C1=C(/C#N)c1nnc(N2CCOCC2)n1-c1ccccc1	0	i	-8	11	-7	-6*	i	i
CCCc1ccc(OCc2ccc(C(=O)NCc3cccnc3)o2)c(OC)c1	12	i	13	2	-15	-5.7*	68%*	i
C/C(=N\N=c1/sc2ccccc2n1C)c1ccccn1	0	i	14	4	30	i	.	.

High-throughput results: PubChem, several laboratories
